Laboratory results as given in PubChem BioAssay.
Activity calls are given as the source filed them.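 Rule for the calls, unless noted: active = current rise at least 3 SD above the untreated control mean in each of two repeat wells; inactive = the rest.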

Key:
[1] = biological target: Potassium voltage-gated channel subfamily KQT member 1 (Homo sapiens) (UniProt P51787); test: KCNQ1 activators by electrophysiology – IonWorks patch clamp, KCNQ1-CHO cells, orthogonal assay for KCNQ1 potentiator project, confirmation (AID 493184); details: automated patch clamp current, at 10 µM
How it was run: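 Probe or stimulus: depolarizing pulse to +40 mV from -90 mV; Material: CHO cells carrying KCNQ1; Compound: one dose, 10 µM final; Signal: automated voltage clamp, amphotericin B perforated patch; Read-out basis: percent current increase versus pre-compound level; Buffer or medium: pH 7.4 external bath; Replication: duplicates.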

[2] = biological target: Potassium voltage-gated channel subfamily E member 1 (Homo sapiens) + Potassium voltage-gated channel subfamily KQT member 1 (Homo sapiens) (UniProt P15382+P51787); test: KCNQ1-E1 channel activation – thallium flux, CHO-K1 KCNQ1/E1 cells, selectivity assay for KCNQ1 potentiator project, confirmation (AID 493186;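 active = mean duplicate activation above the buffer control mean plus 5 SD of those controls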); details: FluxOR thallium flux, at 10 µM
How it was run: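 system = KCNQ1/E1-expressing stable CHO-K1 cell line | doses = single compound concentration per well | times = dye 90 min, compound 20 min, room temperature | measured by = FluxOR Tl+ flux fluorescence, kinetic read | evaluation = fluorescence rise relative to baseline, as percent of R-L3 response above buffer | controls = buffer and R-L3 | replicates = duplicate wells per compound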

Sequence of Potassium voltage-gated channel subfamily E member 1 (Homo sapiens) + Potassium voltage-gated channel subfamily KQT member 1 (Homo sapiens) (P51787 whole entry, looked up): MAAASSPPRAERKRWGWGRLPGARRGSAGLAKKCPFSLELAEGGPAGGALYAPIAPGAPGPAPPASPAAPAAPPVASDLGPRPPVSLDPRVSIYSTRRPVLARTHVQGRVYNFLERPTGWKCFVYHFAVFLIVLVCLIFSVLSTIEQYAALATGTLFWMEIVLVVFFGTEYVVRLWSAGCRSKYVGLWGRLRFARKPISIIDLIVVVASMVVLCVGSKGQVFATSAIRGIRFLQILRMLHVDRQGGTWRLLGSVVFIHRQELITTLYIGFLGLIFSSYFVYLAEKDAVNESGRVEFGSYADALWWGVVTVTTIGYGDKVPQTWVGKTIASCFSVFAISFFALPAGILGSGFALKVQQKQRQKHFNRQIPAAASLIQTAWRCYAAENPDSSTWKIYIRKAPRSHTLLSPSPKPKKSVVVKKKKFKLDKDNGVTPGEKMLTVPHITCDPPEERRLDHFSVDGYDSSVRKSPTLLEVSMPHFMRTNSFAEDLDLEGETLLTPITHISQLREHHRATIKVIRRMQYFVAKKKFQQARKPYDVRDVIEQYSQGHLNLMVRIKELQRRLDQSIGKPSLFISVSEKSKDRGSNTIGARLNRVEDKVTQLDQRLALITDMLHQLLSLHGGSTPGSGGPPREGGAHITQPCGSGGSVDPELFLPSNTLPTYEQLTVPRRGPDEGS
Sequence of Potassium voltage-gated channel subfamily KQT member 1 (Homo sapiens) (P51787 whole entry, looked up): as above

Row | SMILES | outcome [1] | outcome [2]
1 | CC1=NN(c2ccccc2)C(=O)/C1=C/c1c(O)n(-c2ccc(F)c(Cl)c2)[nH]c1=O | inactive | 
2 | O=C(O)c1ccc(Cl)cc1Nc1nc2cc(Cl)ccc2o1 | inactive | 
3 | c1ccc(-c2nc(NCc3ccco3)c3ccccc3n2)cc1 | inactive | 
4 | CCCc1nc2oc3c(NCCN(C)C)ncnc3c2c2c1CCCC2 | inactive | inactive
5 | Cc1ccc(OCC(=O)NNC(=S)NC(=O)c2ccc(Br)o2)c(C)c1 | inactive | 
6 | Oc1c(Br)cc(Br)cc1C=Nc1ccc2[nH]ncc2c1 | inactive | 
7 | C=CCSc1nc2c(c(=O)[nH]c(=O)n2C)n1C/C=C(/C)Cl | inactive | inactive
8 | O=Cc1cc(N=Nc2ccccc2Cl)ccc1O | inactive | 
9 | CC(=O)C1=C(S(=O)(=O)c2ccc(C)cc2)CS(=O)(=O)C1 | inactive | 
10 | Cc1ccc(/C=C/C(=O)c2ccc(O)cc2)cc1 | inactive | 
11 | CC(C1CC2CCC1C2)n1c(-c2cccs2)n[nH]c1=S (stereo not given) | inactive | inactive
12 | Cc1nc2c3cc(Cl)ccc3n(CCN3CCCCC3)c2s1 | inactive | 
13 | S=c1[nH]nc(-c2cc3c(s2)-c2ccccc2CC3)o1 | inactive | 
14 | CN(C)CC(CCC(CN(C)C)C(O)(c1ccccc1)c1ccccc1)C(O)(c1ccccc1)c1ccccc1 (stereo not given) | inactive | inactive
15 | COc1cc(NS(=O)(=O)c2ccc3ccccc3c2)c2ncccc2c1 | inactive | inactive
16 | Brc1ccccc1CN1CCN(Cc2c[nH]c3ccccc23)CC1 | inactive | inactive
17 | Cc1cc(C)cc(N/C(N)=N/c2nc(C)cc(C)n2)c1 | inactive | inactive
18 | Cc1cccc(/C=N/NC(=O)c2cc(Br)ccc2O)n1 | inactive | 
